“And” between values parts separate entries of the source, which are not always exact repeats. Equal values may be shown once.

Consider 13 molecules from ChEMBL document CHEMBL1130410, “19-nor-10-azasteroids: a novel class of inhibitors for human steroid 5alpha-reductases 1 and 2” (J Med Chem, 1997).

Assay [1] concerns the target T1, 3-oxo-5-alpha-steroid 4-dehydrogenase 2 (Homo sapiens, UniProt P31213).
T1 sequence (P31213 whole entry): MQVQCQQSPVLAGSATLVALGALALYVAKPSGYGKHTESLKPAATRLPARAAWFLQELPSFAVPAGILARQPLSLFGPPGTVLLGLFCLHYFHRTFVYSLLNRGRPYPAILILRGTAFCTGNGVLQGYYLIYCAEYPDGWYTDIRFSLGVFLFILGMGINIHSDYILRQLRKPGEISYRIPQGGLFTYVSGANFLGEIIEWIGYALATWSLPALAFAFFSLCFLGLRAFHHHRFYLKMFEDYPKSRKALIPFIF
As to the kind of experiment: Inhibition against 5 alpha R-2 in human prostate homogenate compared with finasteride in experiment 1. In kind it is tissue-based, Prostate gland. The gist of the method:
(§1)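 Benign hyperplastic human prostate tissue, stored at -80 °C, was homogenized near 0 °C in 50 mM TRIS pH 7.4 with salts, nicotinamide and sucrose, spun at 200g, and the combined supernatants were used. Homogenate (0.1 mg protein) was incubated with 30 nM testosterone (9% [3H]) and 0.3 mM NADPH for 30 min at 37 °C, with the inhibitor added alongside the substrate. Inhibitor range was 10⁻¹⁰–10⁻⁵ M. DHT conversion was read by TLC and scintillation, in duplicate.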

The target in assay [2] is T1, 3-oxo-5-alpha-steroid 4-dehydrogenase 2. As to the kind of experiment: Inhibitory activity against 5-alpha Reductase-2 on human prostate homogenates from surgically derived benign hyperplastic tissue in experiment 1. In kind it is tissue-based, Prostate gland. The gist of the method: as §1
The target is the same in assay [3]. As to the kind of experiment: Tested against 5 alpha R-2 on human prostate homogenate from surgically derived benign hyperplastic tissue in experiment 2. In kind it is tissue-based, Prostate gland. The gist of the method: as §1
Assay [4] shares this target. The experiment in a line: Inhibition against 5 alpha R-2 in human prostate homogenate compared with finasteride in experiment 3. It is filed as tissue-based, Prostate gland. The gist of the method:
as §1

Assay [5] has the same target. As to the kind of experiment: Tested against 5 alpha R-2 on human prostate homogenate from surgically derived benign hyperplastic tissue in experiment 3. In kind it is tissue-based, Prostate gland. In a few lines: as §1
Assay [6] shares this target. The experiment in a line: Inhibition against 5 alpha R-2 in human prostate homogenate compared with finasteride in experiment 2. In kind it is tissue-based, Prostate gland. The gist of the method: as §1
Assay [7] shares this target. The experiment in a line: TInhibitory activity against 5-alpha Reductase-2 on human prostate homogenates from surgically derived benign hyperplastic tissue in experiment 2. In kind it is tissue-based, Prostate gland. In a few lines:
as §1

The target of assay [8] is T2, 3-oxo-5-alpha-steroid 4-dehydrogenase 1 (Homo sapiens, UniProt P18405).
T2 sequence (P18405 whole entry): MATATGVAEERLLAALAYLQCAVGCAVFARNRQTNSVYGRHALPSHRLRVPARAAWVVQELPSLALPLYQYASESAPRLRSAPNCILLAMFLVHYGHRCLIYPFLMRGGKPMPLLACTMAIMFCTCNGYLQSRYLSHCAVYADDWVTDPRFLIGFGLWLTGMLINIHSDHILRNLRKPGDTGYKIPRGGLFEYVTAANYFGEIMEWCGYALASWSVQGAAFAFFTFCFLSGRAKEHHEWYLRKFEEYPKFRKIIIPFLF
As to the kind of experiment: (§2) Inhibitory activity against human 5-alpha Reductase-1 expressed in DU-145 cells. In kind it is cell-based. In a few lines:
(§3)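 DU-145 cells (passage 60–90) were plated at 100 000 cells/well and left to adhere for 24 h. Inhibitors were prepared in ethanol, diluted in phenol-red-free MEM and tested at five doses, 10⁻⁹–10⁻⁵ M, with 5 nM [3H]androstenedione. After 6 h at 37 °C in 5% CO2, the medium was extracted with ethyl acetate and analysed by TLC and scintillation.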

For assay [9], the target named is T1, 3-oxo-5-alpha-steroid 4-dehydrogenase 2. The experiment in a line: Tested against 5 alpha R-2 on human prostate homogenate from surgically derived benign hyperplastic tissue in experiment 1. In kind it is tissue-based, Prostate gland. In a few lines:
as §1

Assay [10] has the same target. The experiment in a line: Inhibition against 5 alpha R-2 in human prostate homogenate relative to finasteride. It is filed as tissue-based, Prostate gland.
Assay [11] shares this target. The experiment in a line: Inhibitory activity against 5-alpha Reductase-2 on human prostate homogenates from surgically derived benign hyperplastic tissue. It is filed as tissue-based, Prostate gland. In a few lines:
as §1

The target in assay [12] is 3-oxo-5-alpha-steroid 4-dehydrogenase 1 (Homo sapiens, UniProt P18405). The description is as §2. In kind it is cell-based. In a few lines: as §3
The source holds these as a separate data set.

`CC(C)(C)NC(=O)[C@H]1CC[C@H]2C3=C(CC[C@]12C)N1CCC(=O)C=C1CC3.CC(C)(C)NC(=O)[C@H]1CC[C@H]2C3CCC4=CC(=O)CCN4C3=CC[C@]12C` (some centres not stated): the IC50 in [1] was 2.2 nM and 3.4 nM; in [2] it was 37 nM; in [3], 7.3 nM; in [4], 4.3 nM; in assay [5], 150 nM; in assay [6] it was 5.7 nM and 3.1 nM. Besides, the IC50 in assay [7] was found to be 122 nM; in assay [8], 127 nM; in assay [9], 10.2 nM.

Regarding `C[C@]12CC=C3[C@@H](CCC4=CC(=O)CCN43)C1CC[C@@H]2O.C[C@]12CCC3=C(CCC4=CC(=O)CCN43)C1CC[C@@H]2O` (some centres not stated), the results for the IC50 in assay [10] and in [11] were 3 nM and 2900 nM, respectively.

Turning to `C[C@]12CC[C@H]3[C@@H](CCC4CC(=O)C=CN43)[C@@H]1CCC2=O` (some centres not stated), the values for the IC50 in assay [10] and in [11] were 2.4 nM and 46000 nM, respectively.

Consider `C[C@]12CC[C@H]3[C@@H](CC[C@H]4CC(=O)CCN43)[C@@H]1CCC2=O`, for which the IC50 in assay [10] is 2.9 nM; in [11], above 100000 nM; in assay [8], above 100000 nM.

On to `C=CC(=O)/C=C1/CCC2=C(CC[C@]3(C)C(=O)CC[C@@H]23)N1.C=CC(=O)/C=C1/CCC2C(=CC[C@]3(C)C(=O)CC[C@@H]23)N1` (some centres not stated), for which the IC50 in assay [10] was 6.1 nM; in [11] it was above 100000 nM.

As for `C[C@]12CC[C@H]3[C@@H](CCC4=CC(=O)CCN43)[C@@H]1CC[C@@H]2O`, the IC50 was determined as 2.7 nM in assay [10], 4200 nM in assay [11] and 409 nM in assay [8].

Turning to `C[C@]12CC[C@H]3[C@@H](CCC4=CC(=O)CCN43)[C@@H]1CCC2=O`, the IC50 in assay [10] was 3.5 nM; in assay [11], 4400 nM; in assay [8], 299 nM.

Take `CC(C)(C)NC(=O)[C@H]1CC[C@H]2[C@@H]3CCC4=CC(=O)CCN4[C@H]3CC[C@]12C`: the IC50 was 5.5 nM in [10], 460 nM in [11] and 1130 nM in [8].

In assay [10], `C[C@]12CC=C3[C@@H](CCC4=CC(=O)CCN43)C1CCC2=O.C[C@]12CCC3=C(CCC4=CC(=O)CCN43)C1CCC2=O` (stereo in doubt; 4a) showed an IC50 of 3.4 nM.

Take `C[C@]12CC=C3[C@@H](CCC4=CC(=O)CCN43)C1CCC2=O.C[C@]12CCC3=C(CCC4=CC(=O)CCN43)C1CCC2=O` (stereo in doubt; 4a:4b(5:1)): the IC50 stood at 4.1 nM in assay [10], 4600 nM in assay [11] and 263 nM in [8].

Consider `C[C@]12CC=C3C4=C(CCC3[C@@H]1CCC2=O)NCCC4=O.C[C@]12CCC3=C(CCC4=C3C(=O)CCN4)[C@@H]1CCC2=O` (stereo in doubt; 27b), for which the IC50 in [10] is 3.8 nM.

On to `C[C@]12CC=C3C4=C(CCC3[C@@H]1CCC2=O)NCCC4=O.C[C@]12CCC3=C(CCC4=C3C(=O)CCN4)[C@@H]1CCC2=O` (stereo in doubt; 27c), for which the IC50 is 6.1 nM in assay [10], above 100000 nM in assay [11] and above 100000 nM in [8].

With `CC(C)(C)NC(=O)[C@H]1CC[C@H]2[C@@H]3CC[C@H]4NC(=O)C=C[C@]4(C)[C@H]3CC[C@]12C` [FINASTERIDE], the IC50 is 3 nM in [11] and 42 nM in assay [12].
